Screening results from PubChem.
Most compounds without a hit are left out; they make up all but 2.5% or so of the library.
SENP8 block-1: SENP8 (human) protease inhibition. recombinant SENP8, Nedd8 substrate fluorescence. 0.64% of 360,000 active. inhibition, % at 20 µM. Q96LD8; in the data active = inhibition mostly above about 40%, no sharp cut-off; inactive = mostly below about 27%
Target sequence (Q96LD8 whole entry, looked up): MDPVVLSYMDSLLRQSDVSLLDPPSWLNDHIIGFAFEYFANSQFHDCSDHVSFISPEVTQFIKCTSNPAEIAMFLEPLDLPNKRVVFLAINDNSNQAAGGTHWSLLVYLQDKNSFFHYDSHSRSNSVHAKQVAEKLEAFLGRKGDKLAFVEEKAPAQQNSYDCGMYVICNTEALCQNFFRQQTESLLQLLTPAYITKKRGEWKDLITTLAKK
SENP8 block-2: inhibitors of human SENP8 protease; Q96LD8; purified SENP8, Z-RLRGG-aminoluciferin cleavage, luminescence; inhibition, % at 10 µM; 1.2% of 330,000 active; AID 2540; in the data active = inhibition above about 50%
SENP6 block: blocks the human protease SENP6 | 1.8% of 330,000 active | Q9GZR1 | AID 2599 | Recombinant SENP6 catalytic domain, aminoluciferin luminescence | inhibition, % at 10 µM;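 active = inhibition above about 50% at the single tested dose, limit read from the data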;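 also: plate controls were DMSO wells with enzyme for no effect and DMSO wells lacking enzyme for full effect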
SENP1 inh: inhibitors of human SENP1 SUMO protease catalytic domain; recombinant SENP1 catalytic domain, CyPet-SUMO1-YPet FRET cleavage; inhibition, % at 10 µM; 0.21% of 360,000 active; AID 624204;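 active = inhibition at least 30% at 10 µM, raw YFP signal under a set limit, fluorescence ratio 0.5 to 1.5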;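 also: 0% = enzyme with DMSO and 100% = no enzyme wells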
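Material – human SENP1 catalytic domain · Input – SENP1 enzyme, 20 pM final · Compound dosing – single concentration of 10 µM compound, 0.5% DMSO final · Timing – enzyme reaction for 50 min at room temperature, dark · Measured by – FRET fluorescence in CFP and YFP emission channels · Control set – no-enzyme wells low, DMSO-plus-enzyme wells high control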
SENP7 block: inhibitors of human SENP7 protease; Q9BQF6; recombinant SENP7, Z-RLRGG-aminoluciferin luminescence, 40 min; inhibition, % at 5 µM; 1.5% of 330,000 active; AID 434973;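 active = inhibition above about 50% at the single test dose, limit read from the data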;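 also: plate controls were DMSO with enzyme for no effect and no enzyme buffer wells for full effect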
SENP8 conf: confirmation of human SENP8 protease inhibitors; Recombinant SENP8, Z-RLRGG-aminoluciferin luminescence, 60 min; inhibition, % at 12.5 µM; shares compounds with SENP7 block; AID 488912; 40% of 6,200 active;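 active = mean inhibition across replicates above about 50%, limit read from the data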
SENP6 confirm: confirmation of human SENP6 protease inhibitors. shares compounds with SENP7 block. recombinant SENP6, Z-RLRGG-aminoluciferin luminescence. inhibition, % at 12.5 µM. 58% of 6,200 active. AID 488915
SENP7 confirm: confirmation of human SENP7 protease inhibitors; recombinant SENP7, Z-RLRGG-aminoluciferin luminescence, 40 min; shares compounds with SENP7 block; AID 488917; 69% of 6,200 active; inhibition, % at 12.5 µM
Casp3 SENP sel: inhibits human caspase-3 in SENP selectivity test. shares compounds with SENP7 block. purified caspase-3, Z-DEVD-aminoluciferin luminescence, 60 min. inhibition, % at 12.5 µM. 60% of 6,200 active;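 active = mean inhibition above about 50%, limit read from the data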;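 also: plate controls were enzyme with DMSO for no effect and wells without caspase-3 for full effect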
Target sequence (P42574 28-227 limits assumed): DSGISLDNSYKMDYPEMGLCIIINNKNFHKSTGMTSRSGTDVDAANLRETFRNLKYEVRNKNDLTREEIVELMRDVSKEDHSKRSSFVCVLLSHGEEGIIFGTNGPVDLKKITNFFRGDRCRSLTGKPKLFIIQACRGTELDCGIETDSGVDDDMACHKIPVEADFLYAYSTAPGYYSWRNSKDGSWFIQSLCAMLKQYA
SENP luc ctr: counter-screen for SENP inhibitors: luminescence interference; inhibition, % at 12.5 µM; 39% of 6,200 active; Pre-incubated SENP8/Z-RLRGG-aminoluciferin, luciferase luminescence interference; shares compounds with SENP7 block;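 active = mean inhibition above about 50% when retested at one dose, limit read from the data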;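 also: plate controls were DMSO wells with completed reaction for no effect and substrate without enzyme for full effect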
* hit, by the source's call; i = inactive; x = no result shown.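 The calls were made as follows, unless noted: active = mean inhibition above about 50% in the one-dose retest (limit read from the data); inactive = the rest.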

SMILES	SENP8 block-1	SENP8 block-2	SENP6 block	SENP1 inh	SENP7 block	SENP8 conf	SENP6 confirm	SENP7 confirm	Casp3 SENP sel	SENP luc ctr
O=C(Nc1ccc(C(=O)Oc2ccccc2)c(O)c1)c1ccco1	-24	73*	91*	1	82*	80*	81*	96*	66*	32
CCOc1ccccc1Nc1nnc(SCC(=O)NC2CCS(=O)(=O)C2)s1 (stereo not drawn)	-2	-5	4	2	1	x	x	x	x	x
CC(=O)c1cccc(NC(=S)Nc2cccc3ccccc23)c1	-396	62*	84*	-5	19	1	7	5	10	13
CCCN(CC(=O)Nc1ccccc1C)C(=O)CCCNC(=O)c1ccc(Cl)cc1	12	15	-10	0	-12	x	x	x	x	x
CCN(CC)C(=O)COc1ccc(-c2ccccc2)cc1	22	46	70*	1	60*	55*	55*	82*	73*	66*
Cc1ccc(/C=N/NC(=O)c2ccc(C(=O)N/N=C/c3ccc(C)s3)o2)s1	i	-4	-22	-21	-3	x	x	x	x	x
O=C(Nc1ccc(Cl)cc1)c1ccc(Br)cc1F	14	44	51*	15	50	20	40	40	40	8
COc1ccc(S(=O)(=O)NNC(=O)c2cc3cc4ccccc4nc3s2)cc1	-89	3	-6	0	4	x	x	x	x	x
O=C(c1ccc(NC(=O)C2(c3ccccc3)CCCC2)cc1)N1CCOCC1	16	1	-49	2	-6	x	x	x	x	x
CN=c1scc(-c2ccc(F)cc2)n1/N=C/c1ccc(O)c(O)c1	-31	46	62*	-10	12	75*	72*	86*	39	60*
COc1ccc(NC(=O)c2cccc(Oc3ccccc3)c2)cn1	12	50	72*	3	62*	52*	52*	83*	45	41
COc1ccc(/C=C(\C#N)C(=O)c2cccn2C)cc1	18	69*	79*	-3	78*	87*	87*	94*	72*	82*
Cc1nonc1C(=O)N/N=C/c1ccc(O)cc1O	-26	-7	97*	-41	100*	98*	98*	102*	98*	97*
COc1ccc(Cc2c(-c3ccccc3)nc3c(C)cc(Br)cn23)c(C)c1	-70	x	x	6	x	x	x	x	x	x
Cc1ccc(Nc2nc3ccccc3o2)cc1F	16	78*	88*	0	87*	57*	81*	98*	75*	48
Cc1cc(C)nc(SCC(=O)N/N=C/c2ccc3c(c2)OCO3)n1	-6	52*	62*	1	4	6	9	-5	2	7
CC1CCN(c2ccc(/C=C(\C#N)c3nn(-c4ccccc4)c(N)c3C#N)cc2[N+](=O)[O-])CC1	31	-5	8	2	-2	x	x	x	x	x
Cc1cc(=O)[nH]c(S/C=C/c2ccccc2)n1	2	77*	64*	0	90*	89*	90*	98*	94*	89*
COc1cccc(NC(=O)c2ccc3nsnc3c2)c1	-13	43	63*	0	60*	58*	56*	85*	80*	71*
c1cc2c3c(cccc3c1)C(N1CCOCC1)=N2	-61	45	76*	-37	11	9	6	3	1	1
Cc1nnc(-c2ccc(Cl)cc2)[nH]c1=O	3	-1	-13	0	-7	x	x	x	x	x
Cc1ccc(CNCC(=O)Nc2cccc(S(=O)(=O)NC3=NCCCCC3)c2)cc1	3	-1	9	2	6	x	x	x	x	x
O=C(c1ccc2c(c1)OCO2)N1CCCC1	14	1	-17	-1	-3	x	x	x	x	x
